Test system: U2OS
Assay: Multiplex assay against U2OS
Assay type: toxicity, cell-based
Conditions: human
Procedure, shortened: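 On a CQ1 microscope at 37°C and 5% CO2, live cells were imaged after compound addition. They had been stained at seeding with Hoechst33342, BioTracker Green Microtubule Cytoskeleton Dye, MitoTracker Red and Annexin V Alexa Fluor 680. CellPathfinder machine-learning gating assigned cells to Hoechst high-intensity objects or normal cells, normal cells to healthy, pyknosed or fragmented nuclei, and pyknosed cells to mitotic or apoptotic. Tubulin, mitochondrial-mass and membrane-permeability phenotypes are per cents of healthy-nucleus cells.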

[1] = 12 h, 1 µM, compound concentration 1 uM, replicate 1
[2] = 12 h, 1 µM, compound concentration 1 uM, replicate 2
[3] = 12 h, 10 µM, compound concentration 10 uM, replicate 1
[4] = 12 h, 10 µM, compound concentration 10 uM, replicate 2
[5] = 24 h, 1 µM, compound concentration 1 uM, replicate 1
[6] = 24 h, 1 µM, compound concentration 1 uM, replicate 2
[7] = 24 h, 10 µM, compound concentration 10 uM, replicate 1
[8] = 24 h, 10 µM, compound concentration 10 uM, replicate 2
[9] = 48 h, 1 µM, compound concentration 1 uM, replicate 1
[10] = 48 h, 1 µM, compound concentration 1 uM, replicate 2
[11] = 48 h, 10 µM, compound concentration 10 uM, replicate 1
[12] = 48 h, 10 µM, compound concentration 10 uM, replicate 2

CCc1cc2cc(NS(=O)(=O)c3ccc(C#N)cc3)ccc2n(CC)c1=O
Population Apoptotic (%) [1]: 88%
Population Fragmented Nuclei (%) [1]: 30%
Population Healthy Nuclei (%) [1]: 60%
Population Hoechst High Intensity Objects (%) [1]: 3%
Population Membrane Permeable-Phenotype (%) [1]: 4%
Population Mitochondria Different-Phenotype (%) [1]: 2%
Population Mitotic Cells (%) [1]: 11%
Population Normal (%) [1]: 96%
Population Pyknosed Nuclei (%) [1]: 9%
Population Tubulin-Different-Phenotype (%) [1]: 2%
Total Cell Count [1]: 286
Population Apoptotic (%) [2]: 100%
Population Fragmented Nuclei (%) [2]: 26%
Population Healthy Nuclei (%) [2]: 70%
Population Hoechst High Intensity Objects (%) [2]: 1%
Population Membrane Permeable-Phenotype (%) [2]: 8%
Population Mitotic Cells (%) [2]: 0%
Population Normal (%) [2]: 98%
Population Pyknosed Nuclei (%) [2]: 3%
Population Tubulin-Different-Phenotype (%) [2]: 7%
Total Cell Count [2]: 113
Population Apoptotic (%) [3]: 66%
Population Fragmented Nuclei (%) [3]: 28%
Population Healthy Nuclei (%) [3]: 64%
Population Hoechst High Intensity Objects (%) [3]: 2%
Population Membrane Permeable-Phenotype (%) [3]: 9%
Population Mitochondria Different-Phenotype (%) [3]: 3%
Population Mitotic Cells (%) [3]: 33%
Population Normal (%) [3]: 97%
Population Pyknosed Nuclei (%) [3]: 6%
Population Tubulin-Different-Phenotype (%) [3]: 4%
Total Cell Count [3]: 220
Population Apoptotic (%) [4]: 87%
Population Fragmented Nuclei (%) [4]: 13%
Population Healthy Nuclei (%) [4]: 80%
Population Membrane Permeable-Phenotype (%) [4]: 6%
Population Mitotic Cells (%) [4]: 12%
Population Pyknosed Nuclei (%) [4]: 5%
Total Cell Count [4]: 139
Population Apoptotic (%) [5]: 85%
Population Fragmented Nuclei (%) [5]: 29%
Population Healthy Nuclei (%) [5]: 61%
Population Hoechst High Intensity Objects (%) [5]: 2%
Population Membrane Permeable-Phenotype (%) [5]: 9%
Population Mitochondria Different-Phenotype (%) [5]: 2%
Population Mitotic Cells (%) [5]: 14%
Population Normal (%) [5]: 97%
Population Pyknosed Nuclei (%) [5]: 8%
Population Tubulin-Different-Phenotype (%) [5]: 6%
Total Cell Count [5]: 335
Population Apoptotic (%) [6]: 88%
Population Fragmented Nuclei (%) [6]: 16%
Population Healthy Nuclei (%) [6]: 75%
Population Hoechst High Intensity Objects (%) [6]: 1%
Population Membrane Permeable-Phenotype (%) [6]: 7%
Population Mitochondria Different-Phenotype (%) [6]: 7%
Population Mitotic Cells (%) [6]: 11%
Population Normal (%) [6]: 98%
Population Pyknosed Nuclei (%) [6]: 7%
Population Tubulin-Different-Phenotype (%) [6]: 3%
Total Cell Count [6]: 126
Population Apoptotic (%) [7]: 95%
Population Fragmented Nuclei (%) [7]: 23%
Population Healthy Nuclei (%) [7]: 67%
Population Hoechst High Intensity Objects (%) [7]: 3%
Population Membrane Permeable-Phenotype (%) [7]: 4%
Population Mitochondria Different-Phenotype (%) [7]: 2%
Population Mitotic Cells (%) [7]: 4%
Population Normal (%) [7]: 96%
Population Pyknosed Nuclei (%) [7]: 9%
Population Tubulin-Different-Phenotype (%) [7]: 1%
Total Cell Count [7]: 263
Population Apoptotic (%) [8]: 80%
Population Fragmented Nuclei (%) [8]: 14%
Population Healthy Nuclei (%) [8]: 79%
Population Membrane Permeable-Phenotype (%) [8]: 6%
Population Mitotic Cells (%) [8]: 20%
Population Pyknosed Nuclei (%) [8]: 6%
Population Tubulin-Different-Phenotype (%) [8]: 2%
Total Cell Count [8]: 159
Population Apoptotic (%) [9]: 89%
Population Fragmented Nuclei (%) [9]: 21%
Population Healthy Nuclei (%) [9]: 70%
Population Hoechst High Intensity Objects (%) [9]: 2%
Population Membrane Permeable-Phenotype (%) [9]: 6%
Population Mitochondria Different-Phenotype (%) [9]: 3%
Population Mitotic Cells (%) [9]: 10%
Population Normal (%) [9]: 97%
Population Pyknosed Nuclei (%) [9]: 8%
Population Tubulin-Different-Phenotype (%) [9]: 2%
Total Cell Count [9]: 450
Population Apoptotic (%) [10]: 84%
Population Fragmented Nuclei (%) [10]: 19%
Population Healthy Nuclei (%) [10]: 73%
Population Hoechst High Intensity Objects (%) [10]: 3%
Population Mitochondria Different-Phenotype (%) [10]: 5%
Population Mitotic Cells (%) [10]: 15%
Population Normal (%) [10]: 96%
Population Pyknosed Nuclei (%) [10]: 6%
Population Tubulin-Different-Phenotype (%) [10]: 3%
Total Cell Count [10]: 192
Population Apoptotic (%) [11]: 88%
Population Fragmented Nuclei (%) [11]: 18%
Population Healthy Nuclei (%) [11]: 72%
Population Hoechst High Intensity Objects (%) [11]: 3%
Population Membrane Permeable-Phenotype (%) [11]: 6%
Population Mitochondria Different-Phenotype (%) [11]: 2%
Population Mitotic Cells (%) [11]: 11%
Population Normal (%) [11]: 96%
Population Pyknosed Nuclei (%) [11]: 9%
Population Tubulin-Different-Phenotype (%) [11]: 3%
Total Cell Count [11]: 387
Population Apoptotic (%) [12]: 96%
Population Fragmented Nuclei (%) [12]: 15%
Population Healthy Nuclei (%) [12]: 73%
Population Hoechst High Intensity Objects (%) [12]: 2%
Population Membrane Permeable-Phenotype (%) [12]: 8%
Population Mitochondria Different-Phenotype (%) [12]: 3%
Population Mitotic Cells (%) [12]: 3%
Population Normal (%) [12]: 97%
Population Pyknosed Nuclei (%) [12]: 11%
Population Tubulin-Different-Phenotype (%) [12]: 7%
Total Cell Count [12]: 248
